Reference: ChEMBL document CHEMBL4706564 (Eur J Med Chem, 2020)

Legend:
[1] = Cytotoxicity against human HEK293T cells incubated for 48 hrs by MTT assay; assay type: cell-based, HEK-293T; conditions: HEK293T cells
In short: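 HEK293T cells at 10⁵ cells/ml were added to two-fold compound dilutions in 10% DMEM and incubated 48 h at 37 °C, 5% CO2. MTT (5 mg/ml stock in PBS, 1/10 volume) was added for 2 h, and formazan was dissolved in DMSO before reading optical density. Each concentration was run in triplicate. CC50 was the concentration giving 50% cell death, or halving OD versus control.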

cells [2] = assay type: cell-based, HEK293T; conditions: Vesicular stomatitis virus, HEK-293T
cells [3] = assay type: cell-based, Ebolavirus, HEK293T; conditions: Orthoebolavirus, Mayinga, HEK-293T
in vitro = conditions: human, HEK293T cells

CC1(C)[C@@H]2CC[C@@]1(C)[C@H](NC(=O)CCN1CCOCC1)C2
CC50 at 48 h [1]: 312 µM | IC50 (cells [2]): 312 µM | IC50 (cells [3]): 22.1 µM

CC1(C)[C@H]2CC[C@]1(C)[C@H](OC(=O)CCCCN1CCCCC1)C2
selectivity ratio (in vitro): 162 | CC50 at 48 h [1]: 101 µM | IC50 (cells [2]): 105 µM | IC50 (cells [3]): 0.6 µM

CC1(C)[C@H]2CC[C@]1(C)[C@H](OC(=O)CN1CCN(CCN)CC1)C2
selectivity ratio (in vitro): 114 | CC50 at 48 h [1]: 247 µM | IC50 (cells [2]): 24.1 µM | IC50 (cells [3]): 2.2 µM

CC1(C)[C@H]2CC[C@]1(C)[C@H](OC(=O)CCCN1CCN(Cc3ccccc3)CC1)C2
selectivity ratio (in vitro): 100 | CC50 at 48 h [1]: 30.1 µM | IC50 (cells [2]): 26 µM | IC50 (cells [3]): 0.3 µM

CN[C@H]1CC[C@@H](c2ccc(Cl)c(Cl)c2)c2ccccc21 [SERTRALINE]
CC50 at 48 h [1]: 408 µM

CC1CCN(CC(=O)N[C@@H]2C[C@H]3CC[C@]2(C)C3(C)C)CC1
CC50 at 48 h [1]: 78 µM | IC50 (cells [2]): 78 µM | IC50 (cells [3]): 27 µM

CN(C)CC(=O)O[C@@H]1C[C@@H]2CC[C@@]1(C)C2(C)C
selectivity ratio (in vitro): 2 | CC50 at 48 h [1]: 389 µM | IC50 (cells [2]): 523 µM | IC50 (cells [3]): 251 µM

CCN(CC)CCC(=O)O[C@@H]1C[C@@H]2CC[C@@]1(C)C2(C)C
selectivity ratio (in vitro): 26 | CC50 at 48 h [1]: 327 µM | IC50 (cells [2]): 411 µM | IC50 (cells [3]): 12.4 µM

CC1(C)[C@H]2CC[C@]1(C)[C@H](OC(=O)CCCN1CCN(CCN)CC1)C2
selectivity ratio (in vitro): 125 | CC50 at 48 h [1]: 71.1 µM | IC50 (cells [2]): 50.4 µM | IC50 (cells [3]): 0.6 µM

CN(C)CCC(=O)O[C@@H]1C[C@@H]2CC[C@@]1(C)C2(C)C
selectivity ratio (in vitro): 17 | CC50 at 48 h [1]: 505 µM | IC50 (cells [3]): 30 µM

CC1(C)[C@@H]2CC[C@@]1(C)[C@H](NC(=O)CCCN1CCOCC1)C2
selectivity ratio (in vitro): 18 | CC50 at 48 h [1]: 172 µM | IC50 (cells [2]): 172 µM | IC50 (cells [3]): 9.4 µM

CC1CCN(CC(=O)O[C@@H]2C[C@H]3CC[C@]2(C)C3(C)C)CC1
selectivity ratio (in vitro): 11 | CC50 at 48 h [1]: 34.1 µM | IC50 (cells [3]): 3.1 µM

CC1CCN(CC(=O)O[C@H]2C[C@@H]3CC[C@@]2(C)C3(C)C)CC1
selectivity ratio (in vitro): 8 | CC50 at 48 h [1]: 34.1 µM | IC50 (cells [3]): 4.4 µM

CC1(C)[C@H]2CC[C@]1(C)[C@H](OC(=O)CCN1CCN(CCO)CC1)C2
selectivity ratio (in vitro): 153 | CC50 at 48 h [1]: 272 µM | IC50 (cells [2]): 259 µM | IC50 (cells [3]): 1.8 µM

CN1CCN(CCC(=O)N[C@@H]2C[C@H]3CC[C@]2(C)C3(C)C)CC1
selectivity ratio (in vitro): 187 | CC50 at 48 h [1]: 486 µM | IC50 (cells [2]): 486 µM | IC50 (cells [3]): 2.6 µM

CC1CCN(CC(=O)O[C@@H]2C[C@@H]3CC[C@@]2(C)C3(C)C)CC1
selectivity ratio (in vitro): 8 | CC50 at 48 h [1]: 71.6 µM | IC50 (cells [2]): 35 µM | IC50 (cells [3]): 8.5 µM

CC1CCN(CCC(=O)N[C@@H]2C[C@H]3CC[C@]2(C)C3(C)C)CC1
selectivity ratio (in vitro): 36 | CC50 at 48 h [1]: 93.6 µM | IC50 (cells [2]): 93.6 µM | IC50 (cells [3]): 2.6 µM

CC1(C)[C@H]2CC[C@]1(C)[C@H](OC(=O)CCCN1CCOCC1)C2
selectivity ratio (in vitro): 33 | CC50 at 48 h [1]: 210 µM | IC50 (cells [2]): 288 µM | IC50 (cells [3]): 6.5 µM

CC1(C)[C@H]2CC[C@]1(C)[C@H](OC(=O)CCN1CCN(Cc3ccccc3)CC1)C2
selectivity ratio (in vitro): 150 | CC50 at 48 h [1]: 39 µM | IC50 (cells [2]): 27 µM | IC50 (cells [3]): 0.3 µM

CC1(C)[C@@H]2CC[C@@]1(C)[C@H](NC(=O)CN1CCOCC1)C2
selectivity ratio (in vitro): 147 | CC50 at 48 h [1]: 838 µM | IC50 (cells [2]): 838 µM | IC50 (cells [3]): 5.7 µM

CC1CCN(CCCC(=O)O[C@@H]2C[C@@H]3CC[C@@]2(C)C3(C)C)CC1
CC50 at 48 h [1]: 171 µM | IC50 (cells [2]): 276 µM | IC50 (cells [3]): 9.3 µM

CC1(C)[C@H]2CC[C@]1(C)[C@H](OC(=O)CN1CCOCC1)C2
selectivity ratio (in vitro): 13 | CC50 at 48 h [1]: 327 µM | IC50 (cells [2]): 291 µM | IC50 (cells [3]): 24.9 µM

CC1(C)[C@H]2CC[C@]1(C)[C@H](OC(=O)CN1CCN(CCO)CC1)C2
selectivity ratio (in vitro): 21 | CC50 at 48 h [1]: 296 µM | IC50 (cells [2]): 394 µM | IC50 (cells [3]): 13.9 µM

CCN(CC)CC(=O)O[C@@H]1C[C@@H]2CC[C@@]1(C)C2(C)C
selectivity ratio (in vitro): 61 | CC50 at 48 h [1]: 344 µM | IC50 (cells [2]): 561 µM | IC50 (cells [3]): 5.6 µM

CC1CCN(CCCCC(=O)O[C@@H]2C[C@@H]3CC[C@@]2(C)C3(C)C)CC1
selectivity ratio (in vitro): 408 | CC50 at 48 h [1]: 73 µM | IC50 (cells [2]): 83.5 µM | IC50 (cells [3]): 0.2 µM

CN1CCN(CC(=O)O[C@@H]2C[C@@H]3CC[C@@]2(C)C3(C)C)CC1
selectivity ratio (in vitro): 46 | CC50 at 48 h [1]: 312 µM | IC50 (cells [2]): 485 µM | IC50 (cells [3]): 6.8 µM

CCOC(=O)N1CCN(CC(=O)O[C@@H]2C[C@@H]3CC[C@@]2(C)C3(C)C)CC1
selectivity ratio (in vitro): 11 | CC50 at 48 h [1]: 227 µM | IC50 (cells [2]): 113 µM | IC50 (cells [3]): 19.9 µM

CC1(C)[C@H]2CC[C@]1(C)[C@H](OC(=O)CCCN1CCCCCC1)C2
selectivity ratio (in vitro): 250 | CC50 at 48 h [1]: 62.2 µM | IC50 (cells [3]): 0.2 µM

CCN(CC)CCCC(=O)O[C@@H]1C[C@@H]2CC[C@@]1(C)C2(C)C
selectivity ratio (in vitro): 490 | CC50 at 48 h [1]: 166 µM | IC50 (cells [2]): 195 µM | IC50 (cells [3]): 0.3 µM

CC1(C)[C@H]2CC[C@]1(C)[C@H](OC(=O)CCCN1CCN(CCO)CC1)C2
selectivity ratio (in vitro): 658 | CC50 at 48 h [1]: 224 µM | IC50 (cells [2]): 192 µM | IC50 (cells [3]): 0.3 µM

CC1(C)[C@@H]2CC[C@@]1(C)[C@H](OC(=O)CN1CCCCC1)C2
selectivity ratio (in vitro): 28 | CC50 at 48 h [1]: 80.5 µM | IC50 (cells [3]): 2.9 µM

CCOC(=O)N1CCN(CCCC(=O)O[C@@H]2C[C@@H]3CC[C@@]2(C)C3(C)C)CC1
selectivity ratio (in vitro): 23 | CC50 at 48 h [1]: 60.4 µM | IC50 (cells [2]): 49.1 µM | IC50 (cells [3]): 2.6 µM

CC1(C)[C@H]2CC[C@]1(C)[C@H](OC(=O)CCCN1CCCCC1)C2
selectivity ratio (in vitro): 230 | CC50 at 48 h [1]: 74.8 µM | IC50 (cells [2]): 50.1 µM | IC50 (cells [3]): 0.3 µM

CC1CCN(CCCC(=O)N[C@@H]2C[C@H]3CC[C@]2(C)C3(C)C)CC1
selectivity ratio (in vitro): 41 | CC50 at 48 h [1]: 142 µM | IC50 (cells [2]): 142 µM | IC50 (cells [3]): 3.4 µM

CCOC(=O)N1CCN(CCC(=O)O[C@@H]2C[C@@H]3CC[C@@]2(C)C3(C)C)CC1
selectivity ratio (in vitro): 4 | CC50 at 48 h [1]: 110 µM | IC50 (cells [3]): 28.3 µM

CC1(C)[C@H]2CC[C@]1(C)[C@@H](OC(=O)CN1CCCCC1)C2
selectivity ratio (in vitro): 25 | CC50 at 48 h [1]: 89.5 µM | IC50 (cells [3]): 3.6 µM

CN1CCN(CCCC(=O)O[C@@H]2C[C@@H]3CC[C@@]2(C)C3(C)C)CC1
CC50 at 48 h [1]: 99.2 µM | IC50 (cells [2]): 97.3 µM | IC50 (cells [3]): 0.6 µM

CCN1CCN(CCC(=O)N[C@@H]2C[C@H]3CC[C@]2(C)C3(C)C)CC1
selectivity ratio (in vitro): 908 | CC50 at 48 h [1]: 565 µM | IC50 (cells [2]): 565 µM | IC50 (cells [3]): 0.6 µM

CCN1CCN(CCCC(=O)O[C@@H]2C[C@@H]3CC[C@@]2(C)C3(C)C)CC1
selectivity ratio (in vitro): 880 | CC50 at 48 h [1]: 131 µM | IC50 (cells [2]): 165 µM | IC50 (cells [3]): 0.1 µM

CC1(C)[C@H]2CC[C@]1(C)[C@H](OC(=O)CN1CCCCCC1)C2
selectivity ratio (in vitro): 70 | CC50 at 48 h [1]: 71.6 µM | IC50 (cells [3]): 1 µM

CN(C)CCCC(=O)O[C@@H]1C[C@@H]2CC[C@@]1(C)C2(C)C
selectivity ratio (in vitro): 67 | CC50 at 48 h [1]: 101 µM | IC50 (cells [3]): 1.5 µM
